Laboratory results from ChEMBL document CHEMBL4680236, “Design, synthesis and structure-activity relationships of novel 15-membered macrolides: Quinolone/quinoline-containing sidechains tethered to the C-6 position of azithromycin acylides” (Eur J Med Chem, 2020).
Converted amounts (≈) assume the structure as drawn.

Legend:
Format in all cases: functional
Streptococcus pneumoniae [1] = test: Antibacterial activity against MLSB-resistant Streptococcus pneumoniae 07P390 harboring ermB gene assessed as reduction in microbial growth
Staphylococcus aureus [2] = test: Antibacterial activity against MLSB/methicillin-resistant Staphylococcus aureus 15B196 assessed as reduction in microbial growth relative to ciprofloxacin
Streptococcus pneumoniae [3] = test: Antibacterial activity against penicillin-susceptible Streptococcus pneumoniae PU09 harboring mef gene assessed as reduction in microbial growth
Staphylococcus aureus [4] = test: Antibacterial activity against MLSB/methicillin/ciprofloxacin-resistant Staphylococcus aureus PU32 harboring ermA gene assessed as reduction in microbial growth
Haemophilus influenzae [5] = test: Antibacterial activity against azithromycin-susceptible Haemophilus influenzae ATCC 49247 assessed as reduction in microbial growth relative to ciprofloxacin
Staphylococcus aureus [6] = test: Antibacterial activity against MLSB/methicillin/ciprofloxacin-resistant Staphylococcus aureus PU32 harboring ermA gene assessed as reduction in microbial growth relative to ciprofloxacin
Haemophilus influenzae [7] = test: Antibacterial activity against azithromycin-susceptible Haemophilus influenzae ATCC 49247 assessed as reduction in microbial growth
Staphylococcus aureus [8] = test: Antibacterial activity against MLSB/methicillin-resistant Staphylococcus aureus 15B196 assessed as reduction in microbial growth
Streptococcus pyogenes [9] = test: Antibacterial activity against MLSB-resistant Streptococcus pyogenes 12-206 harboring ermA gene assessed as reduction in microbial growth
Staphylococcus aureus [10] = test: Bactericidal activity against MLSB/methicillin/ciprofloxacin-resistant Staphylococcus aureus PU32 harboring ermA gene
How it was run: (§1)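 Bacteria were exposed to 1- to 8-fold their MIC of test sample, then transferred to fresh culture medium without antibacterial compound and incubated for the required time. Colonies were then counted. MBC is the lowest concentration giving a reduction in colony number of >3 Log₁₀.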

Streptococcus pneumoniae [11] = test: Bactericidal activity against Erythromycin-susceptible Streptococcus pneumoniae ATCC 49619
How it was run: (§2)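 Bacteria were exposed to 1- to 8-fold MIC of the sample, then transferred to fresh medium without antibacterial. After further incubation, colonies were counted. MBC was taken as the lowest concentration giving a >3 log10 reduction in colony number.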

Streptococcus pneumoniae [12] = test: Antibacterial activity against Erythromycin-susceptible Streptococcus pneumoniae ATCC 49619 assessed as reduction in microbial growth
Haemophilus influenzae [13] = test: Ratio of MBC to MIC against azithromycin-susceptible Haemophilus influenzae ATCC 49247
Streptococcus pneumoniae [14] = test: Ratio of MBC to MIC against Erythromycin-susceptible Streptococcus pneumoniae ATCC 49619
Streptococcus pneumoniae [15] = test: Bactericidal activity against penicillin-susceptible Streptococcus pneumoniae PU09 harboring mef gene; how it was run: as §1
Haemophilus influenzae [16] = test: Bactericidal activity against azithromycin-susceptible Haemophilus influenzae ATCC 49247; how it was run: as §2
Staphylococcus aureus [17] = test: Bactericidal activity against MLSB/methicillin-resistant Staphylococcus aureus 15B196; how it was run: as §1
Staphylococcus aureus [18] = test: Ratio of MBC to MIC against MLSB/methicillin/ciprofloxacin-resistant Staphylococcus aureus PU32 harboring ermA gene
Streptococcus pneumoniae [19] = test: Ratio of MBC to MIC against penicillin-susceptible Streptococcus pneumoniae PU09
Streptococcus pneumoniae [20] = test: Bactericidal activity against MLSB-resistant Streptococcus pneumoniae 07P390 harboring ermB gene assessed as reduction in microbial growth; how it was run: as §1
Streptococcus pneumoniae [21] = test: Ratio of MBC to MIC against MLSB-resistant Streptococcus pneumoniae 07P390 harboring ermB
Streptococcus pyogenes [22] = test: Bactericidal activity against MLSB-resistant Streptococcus pyogenes 12-206 harboring ermA gene; how it was run: as §1
Streptococcus pyogenes [23] = test: Ratio of MBC to MIC against MLSB-resistant Streptococcus pyogenes 12-206 harboring ermA gene

CC[C@H]1OC(=O)[C@H](C)[C@@H](O[C@H]2C[C@@](C)(OC)[C@@H](O)[C@H](C)O2)[C@H](C)[C@@H](O[C@@H]2O[C@H](C)C[C@H](N(C)C)[C@H]2O)[C@](C)(OC)C[C@@H](C)C(=O)[C@H](C)[C@@H](O)[C@]1(C)O [CLARITHROMYCIN]
MIC (Streptococcus pneumoniae [1]): > 256 µg/mL
fold change (FC) (Staphylococcus aureus [2]): >57
MIC (Streptococcus pneumoniae [3]): 8 µg/mL
MIC (Staphylococcus aureus [4]): 64 µg/mL
fold change (FC) (Haemophilus influenzae [5]): 1768
fold change (FC) (Staphylococcus aureus [6]): 0.11
MIC (Haemophilus influenzae [7]): 16 µg/mL
MIC (Staphylococcus aureus [8]): ≥ 16 µg/mL
MIC (Streptococcus pyogenes [9]): > 256 µg/mL

CC[C@H]1OC(=O)[C@H](C)[C@@H](OC(=O)Cc2ccccn2)[C@H](C)[C@@H](O[C@@H]2O[C@H](C)C[C@H](N(C)C)[C@H]2O)[C@](C)(OC(=O)CCNCC#Cc2cnc3ccccc3c2)C[C@@H](C)CN(C)[C@H](C)[C@@H](O)[C@]1(C)O
MIC (Streptococcus pneumoniae [1]): 1 µg/mL
MIC (Streptococcus pneumoniae [3]): 2 µg/mL
MIC (Staphylococcus aureus [4]): 2 µg/mL
MBC (Staphylococcus aureus [10]): 8 µg/mL (≈ 8.45 µM)
MBC (Streptococcus pneumoniae [11]): 0.125 µg/mL (≈ 0.132 µM)
MIC (Streptococcus pneumoniae [12]): 0.125 µg/mL
Ratio (Haemophilus influenzae [13]): 1
Ratio (Streptococcus pneumoniae [14]): 1
MBC (Streptococcus pneumoniae [15]): 2 µg/mL (≈ 2.11 µM)
MBC (Haemophilus influenzae [16]): 4 µg/mL (≈ 4.23 µM)
MBC (Staphylococcus aureus [17]): > 256 µg/mL
Ratio (Staphylococcus aureus [18]): 4
Ratio (Streptococcus pneumoniae [19]): 1
MIC (Haemophilus influenzae [7]): 4 µg/mL
MBC (Streptococcus pneumoniae [20]): > 8 µg/mL
MIC (Staphylococcus aureus [8]): 128 µg/mL
Ratio (Streptococcus pneumoniae [21]): >8

CC[C@H]1OC(=O)[C@H](C)[C@@H](OC(=O)Cc2cccnc2)[C@H](C)[C@@H](O[C@@H]2O[C@H](C)C[C@H](N(C)C)[C@H]2O)[C@](C)(OC(=O)CCNCCC#Cc2ccc3c(c2)c(=O)c(C(=O)O)cn3C2CC2)C[C@@H](C)CN(C)[C@H](C)[C@H]2OC(=O)O[C@@]21C
MIC (Streptococcus pneumoniae [1]): 64 µg/mL
MIC (Streptococcus pneumoniae [3]): 4 µg/mL
MIC (Staphylococcus aureus [4]): 128 µg/mL
MBC (Streptococcus pyogenes [22]): 64 µg/mL (≈ 58.9 µM)
MBC (Staphylococcus aureus [10]): > 256 µg/mL
MBC (Streptococcus pneumoniae [11]): 8 µg/mL (≈ 7.36 µM)
MIC (Streptococcus pneumoniae [12]): 2 µg/mL
Ratio (Haemophilus influenzae [13]): 2
Ratio (Streptococcus pneumoniae [14]): 4
MBC (Streptococcus pneumoniae [15]): 16 µg/mL (≈ 14.7 µM)
MBC (Haemophilus influenzae [16]): 64 µg/mL (≈ 58.9 µM)
MBC (Staphylococcus aureus [17]): > 256 µg/mL
Ratio (Streptococcus pyogenes [23]): 1
Ratio (Streptococcus pneumoniae [19]): 4
MIC (Haemophilus influenzae [7]): 32 µg/mL
MBC (Streptococcus pneumoniae [20]): 128 µg/mL
MIC (Staphylococcus aureus [8]): 256 µg/mL
Ratio (Streptococcus pneumoniae [21]): 2
MIC (Streptococcus pyogenes [9]): 64 µg/mL

CC[C@H]1OC(=O)[C@H](C)[C@@H](OC(=O)Cc2ccccn2)[C@H](C)[C@@H](O[C@@H]2O[C@H](C)C[C@H](N(C)C)[C@H]2O)[C@](C)(OC(=O)CCNCCC#Cc2ccc3c(c2)c(=O)c(C(=O)O)cn3C2CC2)C[C@@H](C)CN(C)[C@H](C)[C@@H](O)[C@]1(C)O
MIC (Streptococcus pneumoniae [1]): 64 µg/mL
MIC (Streptococcus pneumoniae [3]): 2 µg/mL
MIC (Staphylococcus aureus [4]): 128 µg/mL
MBC (Streptococcus pyogenes [22]): 128 µg/mL (≈ 121 µM)
MBC (Staphylococcus aureus [10]): > 256 µg/mL
MBC (Streptococcus pneumoniae [11]): 0.5 µg/mL (≈ 0.472 µM)
MIC (Streptococcus pneumoniae [12]): 0.25 µg/mL
Ratio (Haemophilus influenzae [13]): 2
Ratio (Streptococcus pneumoniae [14]): 2
MBC (Streptococcus pneumoniae [15]): 4 µg/mL (≈ 3.77 µM)
MBC (Haemophilus influenzae [16]): 64 µg/mL (≈ 60.4 µM)
MBC (Staphylococcus aureus [17]): > 256 µg/mL
Ratio (Streptococcus pyogenes [23]): 8
Ratio (Streptococcus pneumoniae [19]): 2
MIC (Haemophilus influenzae [7]): 32 µg/mL
MBC (Streptococcus pneumoniae [20]): 256 µg/mL
MIC (Staphylococcus aureus [8]): > 256 µg/mL
Ratio (Streptococcus pneumoniae [21]): 4
MIC (Streptococcus pyogenes [9]): 16 µg/mL

CC[C@H]1OC(=O)[C@H](C)[C@@H](OC(=O)Cc2ccccn2)[C@H](C)[C@@H](O[C@@H]2O[C@H](C)C[C@H](N(C)C)[C@H]2O)[C@](C)(OC(=O)CCNCCCCc2cnc3ccccc3c2)C[C@@H](C)CN(C)[C@H](C)[C@@H](O)[C@]1(C)O
MIC (Streptococcus pneumoniae [1]): 8 µg/mL
MIC (Streptococcus pneumoniae [3]): 4 µg/mL
MIC (Staphylococcus aureus [4]): 4 µg/mL
MBC (Staphylococcus aureus [10]): 16 µg/mL (≈ 16.6 µM)
MBC (Streptococcus pneumoniae [11]): 0.5 µg/mL (≈ 0.519 µM)
MIC (Streptococcus pneumoniae [12]): 0.25 µg/mL
Ratio (Haemophilus influenzae [13]): 2
Ratio (Streptococcus pneumoniae [14]): 2
MBC (Streptococcus pneumoniae [15]): 4 µg/mL (≈ 4.15 µM)
MBC (Haemophilus influenzae [16]): 32 µg/mL (≈ 33.2 µM)
MBC (Staphylococcus aureus [17]): > 256 µg/mL
Ratio (Staphylococcus aureus [18]): 4
Ratio (Streptococcus pneumoniae [19]): 1
MIC (Haemophilus influenzae [7]): 16 µg/mL
MBC (Streptococcus pneumoniae [20]): 32 µg/mL
MIC (Staphylococcus aureus [8]): 256 µg/mL
Ratio (Streptococcus pneumoniae [21]): 4
